# D1 mod: D1 dopamine receptor (human) allosteric modulation; AID 641; HEK293 D1, CRE-luciferase, dopamine EC30 potentiation; actives deviate in either direction; P21728; 5.9% of 58,000 active; B-score at 10 µM;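 active = luminescence count or its row- and column-corrected plate score outside the 99.7% band of the plate's sample wells, on either side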
# M1 agonist: agonists of M1 muscarinic receptor | CHO-M1 cells, Fluo-4 calcium fluorescence, agonist mode; hits give high values | B-score at 10 µM | 3% of 64,000 active;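 active = fluorescence rise, raw or as B-score row- and column-corrected plate score, outside the 99.7% band of its plate's samples, either direction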
# M1 antagonist: antagonists of rat M1 muscarinic receptor. P08482. 3.4% of 64,000 active. B-score at 10 µM. CHO-M1 cells, Fluo-4 calcium, ACh EC80 antagonist mode; hits give low values;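 active = calcium fluorescence response, raw or row-and-column corrected B-score, differing from the plate sample mean either way at a set confidence level, mostly lower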
# S1P3 agonist: agonists of human S1P3 receptor. Q99500. S1P3 NFAT-BLA reporter cells, agonism, FRET ratio; relative to 1 µM S1P, basal subtracted. activation, % at 4.5 µM. 0.1% of 60,000 active. AID 373;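 active = activation above the screen-wide mean plus 3 SD, cut at about 4.5% in these data, passing the limit was not always enough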
#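 Assay system: stable CHO line with human S1P3, Gα16, NFAT-BLA reporter; Detection: FRET β-lactamase substrate fluorescence, excitation 405 nm, 460/535 nm emission ratio, background-subtracted; Read-out: percent activation versus median 1 µM S1P response, basal-subtracted, per plate; Incubation: cells plated overnight, compound 4 h 37 °C, substrate 2 h RT.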
# S1P1 ag pot: activates or potentiates agonism at human S1P1 receptor; activation, % at 9.5 µM; S1P1 CRE-bla cells, forskolin, beta-lactamase FRET, potentiator mode; S1P1 agonist co-added at EC20, 2 nM; 100% = saturating reference agonist, 0% = basal; 0.57% of 56,000 active; AID 449;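 active = activation above a cutoff set at the mean activation of all tested compounds plus 3 SD, cut at about 54% in these data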;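 also: forskolin at 4 µM as EC80 and the EC20 agonist is SEW2871; 100% = SEW2871 at its EC100 plus forskolin at EC80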
# Target sequence (P21453 whole entry, looked up): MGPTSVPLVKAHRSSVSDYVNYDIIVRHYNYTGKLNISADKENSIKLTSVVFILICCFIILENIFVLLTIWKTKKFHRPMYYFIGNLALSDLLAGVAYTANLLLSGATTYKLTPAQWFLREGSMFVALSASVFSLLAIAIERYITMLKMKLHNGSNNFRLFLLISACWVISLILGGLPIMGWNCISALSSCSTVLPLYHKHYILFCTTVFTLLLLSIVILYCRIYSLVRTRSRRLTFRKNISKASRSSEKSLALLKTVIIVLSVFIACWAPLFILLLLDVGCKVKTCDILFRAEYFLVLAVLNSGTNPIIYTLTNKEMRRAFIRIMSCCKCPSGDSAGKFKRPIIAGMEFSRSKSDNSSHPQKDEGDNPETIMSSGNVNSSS
# D1 PAM confirm: D1 receptor (human) allosteric modulation, confirmed; HEK293 D1 CRE-luciferase, dopamine EC30 potentiation; hits give high values; AID 642; 88% of 2,200 active; luminescence at 10 µM; shares compounds with D1 mod;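 active = luminescence in either of two replicates above the same-plate mean plus 3 SD of the low-dose dopamine control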
# D1 ag no DA: activates D1 CRE-luciferase signal without dopamine present | AID 646 | 0.8% of 1,900 active | luminescence at 10 µM | shares compounds with D1 mod | HEK293 D1 CRE-luciferase, luminescence, no dopamine; hits give high values; in the data active = luminescence above about 3900
# Isoprot counter: alters isoproterenol CRE-luciferase response in HEK293 cells; luminescence at 10 µM; 63% of 2,200 active; HEK293 D1 CRE-luciferase, isoproterenol EC30 counter-screen; hits give high values; shares compounds with D1 mod;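 active = luminescence in either replicate above plate mean of wells with a partly effective reference agonist dose plus 3 SD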;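 also: isoproterenol raises cAMP through native beta-adrenoceptor Gs so signal bypasses D1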
# The depositor's hits bear a star; / = no result shown. Hits are enriched below; roughly 11% of the tested compounds scored in any of these assays.
SMILES,D1 mod,M1 agonist,M1 antagonist,S1P3 agonist,S1P1 ag pot,D1 PAM confirm,D1 ag no DA,Isoprot counter
CC(C)(C)n1ncc2c(=O)n(Cc3c(F)cccc3Cl)cnc21,6*,-0.0054,-0.19,-1,-30,9180*,784,3056*
CCOc1cccc(-c2nnc3sc(C4CCCCC4)nn23)c1,/,-0.16,-0.92,7,42,/,/,/
CCOC(=O)N1CCC(n2c(SCC(=O)Nc3nccs3)nc3ccsc3c2=O)CC1,-0.071,-0.76,0.53,/,/,/,/,/
Cn1c(=O)c2c(-c3ccncc3)c3c(nc2n(C)c1=O)-c1ccccc1C3=O,-0.068,0.36,0.022,-1,-10,/,/,/
Cc1ccc(N2CC(C(=O)Nc3ccncc3)CC2=O)cc1 (centres undefined),-0.39,0.35,0.053,0,5,/,/,/
CCSc1nc2c(c(=O)[nH]1)C(C(C)C)C(C#N)=C(N)O2 (centres undefined),/,-0.52,0.2,0,2,/,/,/
CCOC(=O)c1nn(-c2ccccc2)c(=O)c2c(N)scc12,6.3*,-0.38,0.33,/,/,16104*,1620,3536*
Cn1c(=O)[nH]c(=O)c2[nH]c(N(Cc3ccccc3)Cc3ccccc3)nc21,8.4*,-0.24,-0.3,1,-56,16252*,/,3704*
CCOc1ccc(S(=O)(=O)Nc2cc(OC)ccc2OC)cc1,4.5*,0.36,-0.87,-1,11,11952*,1748,3600*
Cc1cc(C)c(C#N)c(=N)o1,/,-1.5,-0.69,/,/,/,/,/
COc1ccc(C(NC(N)=O)c2ccccc2)cc1 (centres undefined),-0.037,0.027,0.011,-1,-4,/,/,/
Cc1cc(C)c(Cn2c(=O)n(CCCC(=O)NCc3ccco3)c(=O)c3ccccc32)c(C)c1,0.34,-0.8,0.039,0,-14,/,/,/
COC(=O)c1cc2c(=O)n3ccccc3nc2n(Cc2cccnc2)c1=N,0.94,-0.0017,-0.24,-1,/,/,/,/
O=C(O)C1CCCN1c1ncnc2ccccc12 (centres undefined),0.41,-0.11,0.86,0,/,/,/,/
Cc1ccccc1-n1c(C)nnc1SCC(=O)N1CC(=O)Nc2ccccc21,/,0.11,0.67,0,0,/,/,/
Cc1cc(C(=O)N2CCN(c3ncccn3)CC2)c2cc(F)ccc2n1,/,-0.84,-0.089,-1,4,/,/,/
CC(C)Nc1nc(NC(C)C)nc(Oc2ccc(/C=N/O)cc2)n1,5.3*,-0.0024,-0.39,0,-40,6456*,/,2472
c1ccc(Cn2nnc3c(N4CCc5ccccc54)ncnc32)cc1,3*,1.5,0.29,0,0,6044*,1608,2632
Nc1c(C(=O)NC2CCCCC2)nsc1C(=O)OCC(=O)NC1CCCCC1,-1.6,0.33,0.021,0,-15,/,/,/
CN(C)C(CNC(=O)c1cccnc1Sc1ccccc1)c1ccco1 (centres undefined),6.6*,0.72,0.44,-1,18,8824*,/,2876*
CN(C1CCCCC1)S(=O)(=O)Cc1ccccc1,1.1,-0.43,0.46,0,/,/,/,/
Cn1cccc1C(C(=O)NC1CCCCC1)N(C(=O)Cc1cccs1)c1ccc2c(c1)OCCO2 (centres undefined),/,/,/,-1,2,/,/,/
COc1ccc(-c2cc(OC)c3c(C)oc(C)c3c(=O)c2)cc1OC,3.8*,-1.3,0.057,-1,-27,12580*,1500,3976*
CCn1ncc(Br)c1C(=O)Nc1nccs1,0.041,-0.55,-0.33,0,-12,/,/,/
Cc1cc(NS(=O)(=O)c2ccc(NC(=O)COc3ccccc3C(C)C)cc2)no1,4.1*,1.4,-0.048,0,8,6636*,1576,2804
Nc1nc(CN2CCN(c3ccccn3)CC2)nc(Nc2ccc(Cl)cc2)n1,4.3*,-1.3,1.2,-2,10,6700*,1548,3416
CCOC(=O)c1ccc(CSc2nnc(N)s2)cc1,3.7*,-0.45,0.22,0,-4,10844*,/,2972*
COC(=O)c1ccc(CSc2nc3c(cnn3-c3ccc(F)cc3)c(=O)[nH]2)o1,5.3*,-0.21,-0.14,/,/,9428*,1608,3288

# Screens deposited in PubChem BioAssay by several laboratories.
